Assay results from ChEMBL document CHEMBL1122873, “Acetoxy-substituted 1,1,2-triphenylbut-1-enes with antiestrogenic and mammary tumor inhibiting properties” (1985).

Legend:
[1] = target: T1, Estrogen receptor (Mus musculus) (UniProt O08537+P19785); test: Antiestrogenic activity in immature mouse Uterine weight test at 100 ug dose; format: functional
In short: (§1)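 Antiestrogenic read-out is inhibition of estrone-stimulated uterine growth, given as % inhibition. Immature female NMRI mice (10–12 g, 20 days old, 10 per group) received the compound sc daily for 3 days in 0.1 mL olive oil. Uteri were taken 24 h after the last dose, Bouin-fixed, dried and weighed.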

[2] = target: T1, Estrogen receptor (Mus musculus); test: Antiestrogenic activity in immature mouse Uterine weight test at 5 ug dose; format: functional; in short: as §1
[3] = target: T1, Estrogen receptor (Mus musculus); test: Estrogenic activity in immature mouse using Uterine weight test at 50 ug dose; format: functional
In short: (§2)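 Immature female NMRI mice (10–12 g, 20 days old at start, 10 per group) got the compound sc daily for 3 consecutive days in 0.1 mL olive oil. Uteri were removed 24 h after the last injection, fixed in Bouin's solution, dried and weighed. Uterine growth stimulation is the estrogenic read-out.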

[4] = target: T1, Estrogen receptor (Mus musculus); test: Estrogenic activity in immature mouse using Uterine weight test at 1 ug dose; format: functional; in short: as §2
[5] = target: T1, Estrogen receptor (Mus musculus); test: Estrogenic activity in immature mouse using Uterine weight test at 5 ug dose; format: functional; in short: as §2
[6] = target: T1, Estrogen receptor (Mus musculus); test: In vivo uterotrophic effect in hormone-dependent MXT mammary tumor bearing BDF1 mice at 12 mg/kg dose; format: functional, organism-based; design: dose 12 mg/kg
In short: (§3)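 Uterotrophic effect was measured in the same MXT tumor-bearing BDF1 mice (groups of 10). They were dosed sc three times weekly in olive oil (0.1 mL/mouse) for 6 weeks from day 1 after transplantation. Read-out is T/C % of uterotrophic effect versus solvent control after 6 weeks (mean of 10); significance α ≤ 0.05.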

[7] = target: T1, Estrogen receptor (Mus musculus); test: Antiestrogenic activity in immature mouse Uterine weight test at 25 ug dose; format: functional; in short: as §1
[8] = target: T2, Estrogen receptor (Bos taurus) (UniProt Q9XSB5+P49884); test: Relative displacement of [3H]estradiol from calf uterine estrogen receptor; format: protein assay
In short: (§4)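 Calf uterine cytosol was incubated with 1×10⁻⁹ M [³H]estradiol and five or six competitor concentrations for 16 h at 4 °C. Dextran-coated charcoal removed unbound ligand (90 min, 4 °C), and supernatant radioactivity was counted. The 50% displacement concentration was read from a semilog plot. RBA = [E2]/[I] × 100.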

[9] = target: T1, Estrogen receptor (Mus musculus); test: Estrogenic activity in immature mouse using Uterine weight test at 250 ug dose; format: functional; in short: as §2
[10] = system: Mus musculus; test: In vivo inhibition of hormone-dependent MXT mammary tumor in BDF1 mouse at 12 mg/kg dose; format: functional
In short: (§5)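 Transplantable hormone-dependent MXT tumor pieces (1 per animal) were implanted in BDF1 mice, then randomized into groups of 10. Dosing was sc three times weekly (Mon/Wed/Fri) in olive oil (0.1 mL/mouse) from day 1 after transplantation for 6 weeks, at equimolar doses. Read-out is tumor weight T/C % versus solvent control (mean of 10); significance α ≤ 0.05.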

[11] = system: Mus musculus; test: In vivo inhibition of hormone-dependent MXT mammary tumor in BDF1 mouse at 8.0 mg/kg dose; format: functional; in short: as §5
[12] = target: T1, Estrogen receptor (Mus musculus); test: In vivo uterotrophic effect in hormone-dependent MXT mammary tumor bearing BDF1 mice at 8.0 mg/kg dose; format: functional, organism-based; design: dose 8 mg/kg; in short: as §3
[13] = target: T1, Estrogen receptor (Mus musculus); test: Antiestrogenic activity in immature mouse Uterine weight test at 25 ug dose
[14] = target: T2, Estrogen receptor (Bos taurus); test: Tested in vitro for its binding affinity against Estrogen receptor; format: protein assay; in short: as §4
[15] = target: T1, Estrogen receptor (Mus musculus); test: Estrogenic activity in immature mouse using Uterine weight test at 0.5 ug dose; format: functional; in short: as §2
[16] = system: Mus musculus; test: In vivo inhibition of hormone-dependent MXT mammary tumor in BDF1 mouse at 5.4 mg/kg dose; format: functional; in short: as §5
[17] = target: T1, Estrogen receptor (Mus musculus); test: Antiestrogenic activity in immature mouse Uterine weight test at 1 ug dose; format: functional; in short: as §1
[18] = target: T1, Estrogen receptor (Mus musculus); test: Estrogenic activity in immature mouse using Uterine weight test at 10 ug dose; format: functional; in short: as §2
[19] = target: T1, Estrogen receptor (Mus musculus); test: Estrogenic activity in immature mouse using Uterine weight test at 25 ug dose; format: functional; in short: as §2
[20] = system: Mus musculus; test: In vivo inhibition of hormone-dependent MXT mammary tumor in BDF1 mouse at 11.3 mg/kg dose; format: functional; in short: as §5

T1 sequence (O08537 whole entry, looked up): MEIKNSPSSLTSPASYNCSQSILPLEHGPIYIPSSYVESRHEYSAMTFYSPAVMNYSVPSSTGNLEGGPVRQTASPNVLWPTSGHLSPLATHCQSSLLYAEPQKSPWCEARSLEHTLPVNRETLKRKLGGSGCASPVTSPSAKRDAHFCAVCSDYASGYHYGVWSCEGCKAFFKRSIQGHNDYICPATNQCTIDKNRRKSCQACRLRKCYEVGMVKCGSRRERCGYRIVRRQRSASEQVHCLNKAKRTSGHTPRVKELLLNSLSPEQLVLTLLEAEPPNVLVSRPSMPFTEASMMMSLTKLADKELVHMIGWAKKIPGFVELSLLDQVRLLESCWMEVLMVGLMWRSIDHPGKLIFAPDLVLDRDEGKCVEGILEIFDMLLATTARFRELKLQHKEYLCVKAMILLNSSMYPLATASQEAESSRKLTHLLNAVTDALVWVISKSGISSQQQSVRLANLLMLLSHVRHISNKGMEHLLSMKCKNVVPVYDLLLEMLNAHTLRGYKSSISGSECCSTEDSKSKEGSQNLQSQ
T1 sequence (P19785 whole entry, looked up): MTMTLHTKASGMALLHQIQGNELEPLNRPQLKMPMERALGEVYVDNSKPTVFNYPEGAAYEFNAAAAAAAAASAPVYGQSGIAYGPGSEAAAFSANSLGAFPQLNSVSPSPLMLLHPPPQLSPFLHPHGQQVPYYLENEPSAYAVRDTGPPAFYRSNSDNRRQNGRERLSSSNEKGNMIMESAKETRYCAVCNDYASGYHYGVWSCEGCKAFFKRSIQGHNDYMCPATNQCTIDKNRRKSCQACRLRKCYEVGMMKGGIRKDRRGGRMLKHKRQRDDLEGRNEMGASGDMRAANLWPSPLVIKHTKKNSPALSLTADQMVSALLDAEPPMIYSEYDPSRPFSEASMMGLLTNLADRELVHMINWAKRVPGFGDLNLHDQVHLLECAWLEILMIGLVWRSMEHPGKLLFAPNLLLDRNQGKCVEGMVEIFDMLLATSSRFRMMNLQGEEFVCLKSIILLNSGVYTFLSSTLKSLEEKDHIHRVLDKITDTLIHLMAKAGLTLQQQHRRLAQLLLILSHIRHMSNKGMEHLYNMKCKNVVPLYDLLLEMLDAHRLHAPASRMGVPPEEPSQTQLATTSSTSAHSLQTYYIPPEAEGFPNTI

inhibition [1] [%] | inhibition [2] [%] | Estrogenic effect [3] | Estrogenic effect [4] | Estrogenic effect [5] | inhibition [7] [%] | RBA [8] [%] | T/C [12] [%] | SMILES | T/C [11] [%] | other results
9 | 28 | 66 | 8 | 15 | 33 | 3.5 |  | CC/C(=C(/c1ccc(OC(C)=O)cc1)c1cccc(OC(C)=O)c1)c1ccccc1 |  | T/C [6]: 110%; Estrogenic effect [9]: 66; T/C [10]: 8%
3 | 41 | 73 | 23 | 35 | 32 | 8.7 | 116 | CC/C(=C(\c1ccc(OC(C)=O)cc1)c1cccc(OC(C)=O)c1)c1ccccc1 | 25 | Estrogenic effect [9]: 85
 | 0 |  |  | 94 | 0 |  | 193 | CC/C(=C(\c1ccccc1)c1ccc(OC(C)=O)cc1)c1cccc(OC(C)=O)c1 | 7 | inhibition [13]: 0%; relative binding affinity (RBA) [14]: 6.1
9 | 45 | 61 | 0 | 18 | 16 | 1.8 | 96 | CC/C(=C(\c1ccccc1)c1cccc(OC(C)=O)c1)c1ccc(OC(C)=O)cc1 | 62 | 
 |  |  | 114 | 81 |  | 11.1 | 205 | CC/C(=C(/c1ccccc1)c1ccc(OC(C)=O)cc1)c1cccc(OC(C)=O)c1 | 1 | Estrogenic effect [15]: 124
 |  |  |  |  |  |  |  | CC/C(=C(/CC)c1ccc(O)cc1)c1ccc(O)cc1 [DIETHYLSTILBESTROL] |  | T/C [16]: 3%
 | 0 | 92 | 18 | 80 | 0 | 4.2 | 175 | CC/C(=C(/c1ccccc1)c1cccc(OC(C)=O)c1)c1ccc(OC(C)=O)cc1 | 2 | inhibition [17]: 12%
 | 0 |  | 37 | 72 |  |  | 110 | CCC(=C(c1ccc(OC(C)=O)cc1)c1ccc(OC(C)=O)cc1)c1ccccc1 | 7 | Estrogenic effect [18]: 85; Estrogenic effect [19]: 98; inhibition [17]: 0%
 |  |  |  |  |  |  |  | CC/C(=C(\c1ccccc1)c1ccc(OCCN(C)C)cc1)c1ccccc1.O=C(O)CC(O)(CC(=O)O)C(=O)O [TAMOXIFEN CITRATE] |  | T/C [20]: 4%
